According to ChEMBL document CHEMBL1135823, “Discovery and SAR of a novel selective and orally bioavailable nonpeptide classical competitive inhibitor class of protein-tyrosine phosphatase 1B” (J Med Chem, 2002):
Values joined by “and” are separate entries in the source; they are usually repeats but may differ in a detail not shown here. Identical values can stand only once.

Experiments:
[1] = Pharmacokinetic Parameter Vss was reported for Protein Tyrosine Phosphatase 1B; assay type: ADME, organism-based; conditions: in vivo; read-out: Vss
[2] = Oral bioavailability; assay type: ADME, organism-based; conditions: eutheria, in vivo, read-out: f (po)
[3] = Pharmacokinetic Parameter t1/2 was reported for Protein Tyrosine Phosphatase 1B; assay type: ADME, organism-based; conditions: in vivo
[4] = Pharmacokinetic Parameter clearance was reported for Protein Tyrosine Phosphatase 1B; assay type: ADME, organism-based; conditions: in vivo
[5] = molecular target: T1, Receptor-type tyrosine-protein phosphatase C (Homo sapiens, UniProt P08575); experiment: Inhibitory effect against human CD45 tyrosine phosphatase using p-nitrophenyl phosphate substrate at a pH 7.0
T1 sequence (P08575 whole entry): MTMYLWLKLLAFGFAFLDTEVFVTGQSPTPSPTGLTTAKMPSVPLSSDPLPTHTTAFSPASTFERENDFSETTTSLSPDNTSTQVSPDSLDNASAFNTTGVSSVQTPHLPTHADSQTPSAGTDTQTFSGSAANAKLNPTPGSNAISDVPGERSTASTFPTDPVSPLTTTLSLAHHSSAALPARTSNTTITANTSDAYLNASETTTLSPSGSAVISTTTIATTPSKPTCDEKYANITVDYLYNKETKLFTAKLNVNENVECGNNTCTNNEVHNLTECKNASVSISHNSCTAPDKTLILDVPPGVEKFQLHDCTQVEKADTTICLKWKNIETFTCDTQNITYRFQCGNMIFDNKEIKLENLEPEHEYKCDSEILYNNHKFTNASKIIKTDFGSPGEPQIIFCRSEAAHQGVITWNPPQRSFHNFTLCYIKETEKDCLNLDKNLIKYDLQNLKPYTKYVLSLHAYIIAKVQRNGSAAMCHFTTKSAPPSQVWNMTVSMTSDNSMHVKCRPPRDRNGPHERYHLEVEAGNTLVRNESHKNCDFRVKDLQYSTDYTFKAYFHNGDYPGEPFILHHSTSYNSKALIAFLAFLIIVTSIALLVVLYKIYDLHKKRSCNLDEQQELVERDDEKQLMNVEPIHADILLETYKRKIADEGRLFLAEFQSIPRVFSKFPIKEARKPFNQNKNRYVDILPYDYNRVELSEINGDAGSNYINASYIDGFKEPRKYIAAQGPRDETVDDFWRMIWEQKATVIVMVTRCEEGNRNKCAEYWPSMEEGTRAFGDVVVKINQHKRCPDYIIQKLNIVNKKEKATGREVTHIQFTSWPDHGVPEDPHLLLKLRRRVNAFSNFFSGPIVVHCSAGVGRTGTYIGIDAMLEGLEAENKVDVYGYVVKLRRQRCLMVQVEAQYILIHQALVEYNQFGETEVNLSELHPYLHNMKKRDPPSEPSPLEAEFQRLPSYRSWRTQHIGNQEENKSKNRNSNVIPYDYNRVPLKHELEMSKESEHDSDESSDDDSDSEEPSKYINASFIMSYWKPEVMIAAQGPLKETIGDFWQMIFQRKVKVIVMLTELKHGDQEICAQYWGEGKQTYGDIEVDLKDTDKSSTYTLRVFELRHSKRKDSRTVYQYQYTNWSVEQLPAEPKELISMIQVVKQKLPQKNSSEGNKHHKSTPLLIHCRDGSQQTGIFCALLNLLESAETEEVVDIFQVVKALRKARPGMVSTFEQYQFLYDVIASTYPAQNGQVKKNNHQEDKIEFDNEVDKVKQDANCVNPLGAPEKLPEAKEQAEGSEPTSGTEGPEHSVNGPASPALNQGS
How it was run: (§1)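 Ki from pNPP hydrolysis assays at pH 7 with recombinant PTPs (CD45, LAR, PTPα).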

[6] = molecular target: T2, Tyrosine-protein phosphatase non-receptor type 1 (Homo sapiens, UniProt P18031); experiment: Inhibitory effect against recombinant human protein-tyrosine phosphatase 1B (PTP1B), using p-nitrophenyl phosphate substrate at pH 5.5.
T2 sequence (P18031 whole entry): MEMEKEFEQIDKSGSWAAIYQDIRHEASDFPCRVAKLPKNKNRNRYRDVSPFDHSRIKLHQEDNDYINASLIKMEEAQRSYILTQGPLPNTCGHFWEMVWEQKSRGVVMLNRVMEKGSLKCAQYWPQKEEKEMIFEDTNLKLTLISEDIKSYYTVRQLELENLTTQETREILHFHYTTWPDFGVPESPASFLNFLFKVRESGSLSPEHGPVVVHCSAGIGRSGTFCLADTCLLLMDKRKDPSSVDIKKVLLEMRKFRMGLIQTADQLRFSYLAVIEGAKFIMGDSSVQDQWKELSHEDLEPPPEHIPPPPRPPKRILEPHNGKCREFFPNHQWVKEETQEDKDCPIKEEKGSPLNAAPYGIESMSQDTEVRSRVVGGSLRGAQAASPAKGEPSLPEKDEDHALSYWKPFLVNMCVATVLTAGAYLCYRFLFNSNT

[7] = molecular target: Receptor-type tyrosine-protein phosphatase alpha (Homo sapiens, UniProt P18433); experiment: Inhibitory effect against human Protein-tyrosine phosphatase alpha (PTPalpha) using p-nitrophenyl phosphate substrate at a pH 7.0; how it was run: as §1
Receptor-type tyrosine-protein phosphatase alpha, sequence (P18433 whole entry): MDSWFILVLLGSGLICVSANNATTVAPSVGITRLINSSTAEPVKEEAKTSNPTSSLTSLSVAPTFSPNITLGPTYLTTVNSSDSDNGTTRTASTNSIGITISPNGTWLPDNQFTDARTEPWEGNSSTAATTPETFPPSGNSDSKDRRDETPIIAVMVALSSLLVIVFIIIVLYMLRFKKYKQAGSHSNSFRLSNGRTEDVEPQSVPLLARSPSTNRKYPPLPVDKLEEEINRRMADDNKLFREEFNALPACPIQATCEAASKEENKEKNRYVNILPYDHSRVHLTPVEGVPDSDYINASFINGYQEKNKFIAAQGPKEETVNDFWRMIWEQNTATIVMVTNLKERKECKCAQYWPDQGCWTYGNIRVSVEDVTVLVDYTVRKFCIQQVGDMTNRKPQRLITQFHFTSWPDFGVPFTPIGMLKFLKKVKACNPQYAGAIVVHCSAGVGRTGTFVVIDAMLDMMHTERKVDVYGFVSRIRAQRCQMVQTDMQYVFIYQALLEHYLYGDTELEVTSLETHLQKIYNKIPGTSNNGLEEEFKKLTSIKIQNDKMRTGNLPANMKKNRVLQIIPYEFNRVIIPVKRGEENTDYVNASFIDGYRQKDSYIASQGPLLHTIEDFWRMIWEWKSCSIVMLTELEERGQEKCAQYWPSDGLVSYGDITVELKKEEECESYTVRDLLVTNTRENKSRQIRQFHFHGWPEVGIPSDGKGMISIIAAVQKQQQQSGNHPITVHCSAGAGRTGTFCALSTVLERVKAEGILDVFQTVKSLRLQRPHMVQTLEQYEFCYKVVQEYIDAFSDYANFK

[8] = molecular target: Receptor-type tyrosine-protein phosphatase F (Homo sapiens, UniProt P10586); experiment: Inhibitory effect against human Protein-tyrosine phosphatase Lar using p-nitrophenyl phosphate substrate at a pH 7.0; how it was run: as §1
Receptor-type tyrosine-protein phosphatase F, sequence (P10586 whole entry): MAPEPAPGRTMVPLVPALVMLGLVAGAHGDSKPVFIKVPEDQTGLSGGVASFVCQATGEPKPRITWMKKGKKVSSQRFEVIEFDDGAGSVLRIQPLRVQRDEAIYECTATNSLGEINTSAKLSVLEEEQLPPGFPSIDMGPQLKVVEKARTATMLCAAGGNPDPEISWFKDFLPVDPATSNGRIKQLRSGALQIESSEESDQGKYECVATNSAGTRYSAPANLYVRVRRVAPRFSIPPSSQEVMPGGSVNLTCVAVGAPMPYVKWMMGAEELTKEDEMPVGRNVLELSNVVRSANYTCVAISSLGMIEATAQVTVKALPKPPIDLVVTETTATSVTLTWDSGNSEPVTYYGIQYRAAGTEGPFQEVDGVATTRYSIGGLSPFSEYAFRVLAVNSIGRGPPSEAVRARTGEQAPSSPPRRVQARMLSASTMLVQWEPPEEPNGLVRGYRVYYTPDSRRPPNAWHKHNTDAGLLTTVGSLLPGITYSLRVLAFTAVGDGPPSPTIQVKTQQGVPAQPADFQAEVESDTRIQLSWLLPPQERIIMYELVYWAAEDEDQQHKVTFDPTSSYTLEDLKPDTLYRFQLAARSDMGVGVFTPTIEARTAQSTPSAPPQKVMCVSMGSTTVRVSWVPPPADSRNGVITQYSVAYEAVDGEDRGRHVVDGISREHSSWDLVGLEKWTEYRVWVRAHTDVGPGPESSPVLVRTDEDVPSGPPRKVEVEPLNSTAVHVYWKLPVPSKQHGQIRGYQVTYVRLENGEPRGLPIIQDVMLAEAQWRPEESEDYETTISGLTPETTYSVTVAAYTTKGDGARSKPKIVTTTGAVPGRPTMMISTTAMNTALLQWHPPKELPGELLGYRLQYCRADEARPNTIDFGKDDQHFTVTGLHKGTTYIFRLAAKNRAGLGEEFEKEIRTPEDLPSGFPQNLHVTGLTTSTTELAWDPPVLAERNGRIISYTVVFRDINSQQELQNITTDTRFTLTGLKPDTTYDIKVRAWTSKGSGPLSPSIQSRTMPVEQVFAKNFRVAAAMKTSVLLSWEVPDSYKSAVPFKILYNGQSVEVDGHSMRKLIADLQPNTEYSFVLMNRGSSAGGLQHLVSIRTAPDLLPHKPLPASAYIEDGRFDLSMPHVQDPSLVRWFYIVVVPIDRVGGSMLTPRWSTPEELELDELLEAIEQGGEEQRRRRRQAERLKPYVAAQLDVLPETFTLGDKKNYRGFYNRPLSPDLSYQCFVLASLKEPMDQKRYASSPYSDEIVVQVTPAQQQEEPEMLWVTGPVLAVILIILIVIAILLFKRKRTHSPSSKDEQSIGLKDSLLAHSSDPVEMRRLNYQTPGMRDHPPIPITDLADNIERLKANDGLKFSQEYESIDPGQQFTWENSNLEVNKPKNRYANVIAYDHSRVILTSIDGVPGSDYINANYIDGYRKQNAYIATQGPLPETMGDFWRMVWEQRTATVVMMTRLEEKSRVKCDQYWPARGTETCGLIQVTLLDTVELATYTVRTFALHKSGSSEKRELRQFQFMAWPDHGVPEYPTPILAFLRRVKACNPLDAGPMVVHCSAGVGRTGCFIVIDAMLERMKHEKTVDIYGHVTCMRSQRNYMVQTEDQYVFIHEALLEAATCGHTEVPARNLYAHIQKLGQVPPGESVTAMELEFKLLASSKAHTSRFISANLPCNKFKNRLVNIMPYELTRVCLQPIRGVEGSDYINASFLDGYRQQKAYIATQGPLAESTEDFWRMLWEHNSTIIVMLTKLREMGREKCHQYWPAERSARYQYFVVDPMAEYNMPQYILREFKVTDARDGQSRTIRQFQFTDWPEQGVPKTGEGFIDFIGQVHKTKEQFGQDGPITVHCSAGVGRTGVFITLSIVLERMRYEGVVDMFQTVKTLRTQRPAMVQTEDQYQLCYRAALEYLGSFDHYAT

[9] = molecular target: T2, Tyrosine-protein phosphatase non-receptor type 1; experiment: Inhibition of human recombinant Protein-tyrosine phosphatase 1B.
How it was run: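 Enzyme is a soluble recombinant human PTP1B (residues 1–321). Ki is measured at pH 5.5 with p-nitrophenyl phosphate (pNPP) as substrate.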

- Vd [1]: 0.9 L/kg
- bioavailability [2]: 13%
- half-life [3]: 2.82 h
- clearance [4]: 6.4 mL/min/kg
- Ki [5]: 1400 µM
- Ki [6]: 0.27 µM
- Ki [7]: 2100 µM
- Ki [8]: 2100 µM
- Ki [9]: 3.2 µM and 7.2 µM
SMILES: O=C(O)C(=O)Nc1sc2c(c1C(=O)O)CCN(CCc1ccccc1)C2
